# TAAR1 agonist = human TAAR1 agonism | Q96RJ0 | CHO RD-HGA16 TAAR1, Fluo-8 calcium fluorescence; vehicle wells 0%, saturating PEA agonist 100% | activation, % at 3 µM | 0.99% of 360,000 active;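 active = activation above the mean activation of all test compounds in the run plus 3 SD, cut at about 38% in these data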
# Target sequence (Q96RJ0 whole entry, looked up): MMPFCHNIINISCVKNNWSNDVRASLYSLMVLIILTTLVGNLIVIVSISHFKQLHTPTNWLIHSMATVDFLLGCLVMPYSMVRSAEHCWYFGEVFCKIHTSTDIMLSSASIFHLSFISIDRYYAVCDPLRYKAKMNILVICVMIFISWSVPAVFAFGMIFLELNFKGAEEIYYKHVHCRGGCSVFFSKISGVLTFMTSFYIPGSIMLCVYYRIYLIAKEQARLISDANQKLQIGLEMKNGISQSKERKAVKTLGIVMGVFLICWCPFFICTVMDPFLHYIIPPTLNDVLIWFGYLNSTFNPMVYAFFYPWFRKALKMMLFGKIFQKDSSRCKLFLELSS
#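 System: CHO-derived RD-HGA16 cells with stable Gα16 and human TAAR1 / Times: 17-24 h plating, Fluo-8 75 min 37 °C, 30 min RT / Technique: calcium-sensitive Fluo-8 signal, excitation 470-495, emission 515-575 nm / Measure: % activation relative to PEA EC100 response / Benchmarks: DMSO and PEA EC100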
# GPR7 antag = blocks human GPR7 receptor signaling; P48145; GPR7-expressing cells, fluorescence antagonist assay; inhibition, % at 4.4 µM; 1.1% of 290,000 active; in the data active = inhibition above about 16%, passing the limit was not always enough;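 note: cells stimulated with the agonist NPW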
# Target sequence (P48145 whole entry, looked up): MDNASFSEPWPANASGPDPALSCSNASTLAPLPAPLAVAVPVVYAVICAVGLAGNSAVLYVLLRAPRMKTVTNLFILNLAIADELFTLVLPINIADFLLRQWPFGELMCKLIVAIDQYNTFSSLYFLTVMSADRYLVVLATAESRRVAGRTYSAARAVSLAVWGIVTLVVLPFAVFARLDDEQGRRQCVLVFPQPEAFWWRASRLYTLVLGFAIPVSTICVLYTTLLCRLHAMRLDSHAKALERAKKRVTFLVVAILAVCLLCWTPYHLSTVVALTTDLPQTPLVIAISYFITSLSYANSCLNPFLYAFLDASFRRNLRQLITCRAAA
# TAAR1 antag = human TAAR1 antagonism | inhibition, % at 3 µM | 1.5% of 360,000 active | AID 624466 | CHO RD-HGA16 TAAR1, Fluo-8 calcium fluorescence, antagonist | Q96RJ0;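 active = inhibition above a per-plate cutoff, the mean inhibition of test compounds on that plate plus 3 SD, cut at about 49% in these data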
#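 Test system: CHO RD-HGA16 cells bearing hTAAR1 | Reagent: β-PEA, EC80 | Compound dosing: 3 µM, single point | Schedule: Dye loading 75 min at 37 °C, then 30 min room temperature | Signal: Calcium fluorescence with Fluo-8 | Evaluation: Percent inhibition of PEA-evoked calcium signal, max/basal emission ratio | Control set: DMSO-only wells and EC80 β-PEA-stimulated wells | Repeats: Singlicate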
# CHO parental Ca = counter-screen for OX1R antagonists: effect in parental CHO cells; parental CHO-K1, ATP-induced calcium, Fluo-8 fluorescence; inhibition, % at 5.6 µM; 0.63% of 330,000 active;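 active = inhibition above that plate's mean sample inhibition plus 3 SD, cut at about 26% in these data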
#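 Test system: untransfected parental CHO cell line. Compound: one dose, 5.6 µM nominal. Detection: intracellular calcium via Fluo-8 no-wash fluorescent dye. Measure: % inhibition. Benchmarks: ATP-challenged DMSO wells low, unchallenged DMSO wells high.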
# OX1R antag-1 = blocks the human orexin 1 receptor; O43613; OX1R-expressing cells, FRET antagonist read-out; inhibition, % at 6.6 µM; 1.8% of 330,000 active; AID 485270; in the data active = inhibition mostly above about 38%, no sharp cut-off; inactive = mostly below about 40%
# OX1R antag-2 = antagonists of human orexin 1 receptor | O43613 | AID 434989 | inhibition, % at 5 µM | 0.43% of 330,000 active | CHO/OX1R cells, Fluo-8 calcium fluorescence, orexin A;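 active = inhibition above its plate's threshold, mean inhibition of all tested compounds on the plate plus 3 SD, cut at about 37% in these data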
# GPR7 antag conf = confirmation of human GPR7 antagonists | shares compounds with GPR7 antag | GPR7-expressing cells, calcium fluorescence antagonist mode | inhibition, % at 4.4 µM | 52% of 2,400 active | AID 1952; in the data active = inhibition above about 24%;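 note: stimulated with the GPR7 agonist NPW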
# MCHR1 antagonist = counter-screen for GPR7 antagonists: antagonists of human MCHR1; shares compounds with GPR7 antag; MCHR1-expressing cells, fluorescence antagonist assay; inhibition, % at 4.4 µM; 62% of 2,400 active; in the data active = inhibition above about 22%
# Hits are given with their value; 0 = inactive; - = no result given. An excerpt weighted towards active compounds, which were near 4.6% of everything screened.
SMILES,TAAR1 agonist,GPR7 antag,TAAR1 antag,CHO parental Ca,OX1R antag-1,OX1R antag-2,GPR7 antag conf,MCHR1 antagonist
O=C(CCNS(=O)(=O)c1ccc(Br)s1)Nc1ccc(Cl)cc1,0,32,0,0,0,0,32,30
O=C(COC(=O)c1ccccc1NCc1ccco1)Nc1ccc2c(c1)OCO2,0,0,0,0,0,0,-,-
Cc1nc2c(o1)C(=O)c1ccccc1C2=Nc1ccccc1,0,-,0,-,-,-,-,-
CCc1ccc([C@@H]2C[C@H]3CN(Cc4ccccc4OC)C(=O)[C@]34CCCN24)cc1,0,24.4,0,0,0,0,0,0
CCSc1nccc(-c2nn(-c3ccc(C)cc3)ccc2=O)n1,0,22.9,0,0,0,0,0,25.5
CCOC(=O)N1CCN(C(=O)C[C@@H]2C[C@@]3(C(=O)OCC)CCCC=C3N(CCC3=CCCCC3)C2=O)CC1,0,-,0,-,-,-,-,-
O=C(Nc1ccccc1)Nc1ccc(Br)c(Cl)c1,0,29,0,29,0,0,50,57
N#Cc1nc(COc2ccc(Cl)cc2)oc1N1CCN(Cc2ccccc2)CC1,0,48.5,0,0,0,0,49.5,47.0
COC(=O)C[C@H]1CC[C@H](NS(=O)(=O)c2cn(C)cn2)[C@@H](CO)O1,0,-,0,-,-,-,-,-
CC(=O)c1ccc(NC(=S)NC(C)c2ccc(Cl)cc2Cl)cc1 (configuration not stated),41.5,43.6,0,64.4,0,72.5,60.8,73.2
Fc1ccc(C(c2nnnn2C2CCCC2)N(Cc2ccco2)CC2CCCO2)cc1 (configuration not stated),0,31.7,0,0,0,0,43.5,53.2
COc1ccc(S(=O)(=O)N2CCC(C(=O)NCCc3ccc4c(c3)OCO4)CC2)cc1,0,27.7,0,0,0,0,0,0
COc1cc(NC(=O)COc2cc(O)c3c(c2)OC(C)(C)CC3=O)cc(OC)c1OC,0,34,70,82,71,0,51,79
CCCCCCN1C[C@@H](n2cc(-c3ccc(F)cc3)nn2)[C@H](O)C[C@@H]1c1ccc(Cl)cc1,0,-,0,-,-,-,-,-
CC(=O)c1cccc(NC(=O)CSc2nnc(-c3ccncc3)o2)c1,0,-,0,0,0,0,-,-
Cc1cc(Cl)ccc1NC(=O)CSc1nnc(Cc2cccs2)n1Cc1ccco1,0,23.4,0,0,0,0,37.6,33.5
CCOc1ccccc1CN1CCN(CC2=Cc3cc(OC)ccc3OC2)CC1CCO (configuration not stated),0,31,0,0,0,0,0,0
Cn1c(=O)c2ccccc2n(C)c1=O,0,-,0,-,-,-,-,-
CC(=O)NCCC(=O)Nc1cc(S(=O)(=O)N2CCOCC2)ccc1N1CCCC1,0,-,0,0,0,0,-,-
Cc1ccc(C2C3=C(NCCN=C3c3ccccc3)C(=O)N2c2ccccc2)cc1 (configuration not stated),0,-,0,0,0,0,-,0
CN(C)CCCNc1nc2sc3c(c2c(=O)n1CCc1ccccc1)CCCCC3,0,29.1,0,0,0,0,51.1,64.8
CN1CCN(c2oc(COc3ccc(-c4ccccc4)cc3)nc2C#N)CC1,0,26.8,0,0,0,0,0,40.7
COc1ccccc1N(C(=O)c1ccco1)C(C(=O)NC1CCCCC1)c1cc(OC)c(OC)c(OC)c1 (configuration not stated),0,33.5,0,0,41.7,0,37.1,0
COCCn1nnnc1C(c1cc2cc(OC)ccc2[nH]c1=O)N1CCC(Cc2ccccc2)CC1 (configuration not stated),0,0,0,0,0,0,-,-
C=CCNC(=S)N/N=C(\C)c1ccccn1,0,0,0,29,0,0,-,-
SMILES,TAAR1 agonist,GPR7 antag,TAAR1 antag,CHO parental Ca,OX1R antag-1,OX1R antag-2,GPR7 antag conf,MCHR1 antagonist
O=C(Nc1ccnn1C1CCN(Cc2ccc(CO)o2)CC1)c1ccccc1,0,29.3,0,0,0,0,0,0
Cc1cc2c(cc(C(=O)OCC(=O)NCc3ccco3)n2C)s1,0,28.6,0,0,0,0,0,22.0
COc1cccc(C(C(=O)NC2CCCCC2)N(C(=O)c2ccco2)c2ccccc2OC)c1 (configuration not stated),0,0,0,0,0,0,-,-
CCC(c1nnnn1-c1ccc2c(c1)OCCO2)N1CCN(C(=O)C2CCCO2)CC1 (configuration not stated),0,-,0,-,-,-,-,-
COc1ccc(N2CCN(c3oc(COc4ccc(Cl)cc4Cl)nc3C#N)CC2)cc1,0,40.7,0,0,0,0,53.8,34.9
Cc1cccc(CN2CCNC2=O)c1,0,21,0,0,0,0,0,0
CCc1cccc(CC)c1NC(=O)COC(=O)c1ccc2c(c1)S(=O)(=O)c1ccccc1C2=O,0,0,0,0,0,0,-,-
COc1cccc2[nH]c(-c3ccccn3)nc12,0,-,0,-,-,-,-,-
O=C(CN1C(=O)S/C(=C\c2ccccc2)C1=O)NNC(=O)c1ccccc1O,0,0,0,0,0,0,-,-
CC1CCCC(NC(=O)C2c3ccccc3C(=O)N2Cc2cccs2)C1C (configuration not stated),0,39.7,0,0,0,0,27.8,24.1
Cc1cccc(C(=O)Nc2scc(-c3ccc(Br)cc3)c2C(=O)O)c1,0,-,0,0,0,0,-,-
O=C(c1cc(F)ccc1F)C1CCCN(Cc2cccn2-c2ccccn2)C1 (configuration not stated),0,37,0,0,0,0,0,24
Cn1cc([N+](=O)[O-])cc1-c1nc2ccccc2n1C,0,0,0,0,0,0,-,-
CN(C)C(=O)C[C@@H]1CC[C@@H](NC(=O)C2CCC2)[C@@H](CO)O1,0,-,0,-,-,-,-,-
COC(=O)C[C@@H]1C=C[C@@H](NS(=O)(=O)c2ccccc2OC)[C@@H](CO)O1,0,-,0,-,-,-,-,-
COc1ccc2c(c1OC)C(=O)N(c1ccc(C)cc1)C2,0,23,0,0,0,0,0,0
COc1ccnc(Oc2ccc(F)cc2)c1C(=O)N/C=N/OCc1ccccc1,0,0,0,0,0,0,-,-
COCCN1Cc2cccc(C(=O)Nc3ccc(S(=O)(=O)N4CCCCC4)cc3)c2C1=O,0,24.1,0,0,0,0,0,0

# Source: PubChem BioAssay
